Test results taken from publication PMC4545688 (Pain, 2015).

Assays:
[1] = system: parental ACE1 cells; test: Prostate cancer cells in vitro growth assay, parental ACE1; format: cell-based, canine; settings: for effect on cell growth (sensitivity): three day growth assay in vitro
Outline: (§1)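 Cells were seeded at 3000 cells/well and allowed to adhere overnight at 37°C, 5% CO2. Test compound or staurosporine was prepared as an 8-point, 3-fold DMSO series from a 10 mM stock, giving a final 500-fold dilution of stocks, in triplicate. After 3 days, growth was measured by CellTiter-Glo luminescence, normalised to the DMSO signal (% control), and IC50 was fitted against concentration.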

[2] = system: GFP-transfected ACE-1 cells; test: Prostate cancer cells in vitro growth assay, GFP-transfected ACE-1; format: cell-based, canine; settings: for effect on cell growth (sensitivity): three day growth assay in vitro
Outline: as §1

[3] = system: LNCaP; test: Prostate cancer cell growth in vitro, LNCaP; format: cell-based; settings: data not shown
[4] = system: PC-3; test: Prostate cancer cell growth in vitro, PC-3; format: cell-based; settings: data not shown
[5] = system: Human osteoclast precursors; test: Osteoclast differentiation assay; format: cell-based; settings: six days with CSF-1 and RANKL, up to 10 μM
Outline: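 Human osteoclast precursors were cultured at 37°C, 5% CO2, with CSF-1 (33 ng/mL), RANKL (66 ng/mL) and test compound (up to 10 μM) or 0.2% DMSO for 6 days. After a medium change, cells were incubated 1 more day. Supernatant acid phosphatase (TRAP5b) was read at 405 nm. Results are expressed as percent inhibition relative to vehicle with or without CSF-1, from six independent experiments.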

[6] = Spontaneous guarding and flinching in prostate model of bone cancer; format: in vivo, mouse; settings: 30 mg/kg/day in chow from day 14; days 56 and 63; vs vehicle; 2-min observation
[7] = system: ACE-1 prostate cancer cells; test: Radiographic number of cancer cell colonies and overall tumor burden; format: in vivo, mouse
Outline: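 In the same chow-dosing femoral tumor model, radiographs of tumor-bearing femurs were analysed blind. Images were split into distal and proximal halves and enlarged. Each colony was numbered and traced, defined as a radio-translucent area bounded by radio-opaque woven bone. Colony number per region and total tumor area per femur were recorded, then averaged per treatment group.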

[8] = system: CD68+ macrophages and osteoclasts; test: CD68+ cells in tumor-bearing bone sections; format: in vivo, mouse
Outline: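 Mice received intramedullary femoral injection of GFP+ ACE-1 prostate cancer cells. From day 14 they were given test compound in chow (average 30 mg/kg/day) or control chow ad libitum, n=8/group. At day 65, 20 μm decalcified frozen bone sections were stained with rat anti-mouse CD68 (1:2,000), Cy3 secondary and DAPI. Two 400X confocal images were taken per section from three sections per animal, in GFP+ tumor areas. Blinded counts were made per μm3.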

[9] = Radiographic assessment of tumor-induced bone remodeling; format: in vivo, mouse
Outline: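 In the femoral ACE-1 tumor model, compound-formulated chow (average 30 mg/kg/day) or control chow was given ad libitum from day 14 to study end, n=8/group. Radiographs were taken from day 14 and then every 7 days. In blinded analysis, bone lying outside the normal femur diameter (defined from naïve/sham mice) was traced with a mm-calibrated free-form tool. Mean area was calculated per group.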

[10] = Rat formalin test; format: in vivo; settings: 30 mg/kg PO two hours before subplantar formalin; vs vehicle; p<0.05
Outline: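 SD rats received test compound at 30 mg/kg or vehicle (0.5% HPMC/1% Tween 80/2.5% DMSO) orally, 2 h before subplantar formalin (0.05 mL, 1%). Hind paw licking time was recorded at 5-minute intervals for 30 minutes, covering the acute and inflammatory phases. Data are the average of two independent experiments with six rats per group per trial.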

[11] = ref [4],[16],[19]; cited from earlier work
[12] = three day growth assay, CellTiter-Glo
[13] = 30 mg/kg/day in chow, distal and proximal ends of femur, vs vehicle, p<0.05
[14] = sustained administration 30 mg/kg/day in chow

| SMILES | effect on cell growth (sensitivity) [1] | effect on cell growth (sensitivity) [2] | effect on prostate cancer cell growth [3] | concentration up to which no effect on cell growth (not sensitive) [1, 12] | effect on prostate cancer cell growth [4] | osteoclast differentiation (acid phosphatase activity, TRAP5b) [5] | time spent guarding tumor-bearing limb [6] | number of cancer cell colonies [7, 13] | total tumor burden area [7, 13] | attenuation of disease progression [7, 14] | viability of cancer cells in tumor cell colony ([8]; GFP+ prostate cancer cells in bone sections, day 65) | number of CD68+ cells per tissue volume ([8]; day 65 post-tumor cell injection, chronic treatment, vs vehicle, p<0.05) | concentration up to which no effect on cell growth (not sensitive) [2, 12] | extra-periosteal bone formation (periosteal reaction area) ([9]; 30 mg/kg/day in chow from day 14, days 14–63, vs vehicle, p<0.05) | overall radio-opacity of tumor-bearing femur ([9]; 30 mg/kg/day in chow, vs prostate cancer + vehicle) | attenuation of tumor-induced bone remodeling [9, 14] | hind paw licking time, acute phase (0–5 minutes) [10] | hind paw licking time, inflammatory phase (10–30 minutes) [10] | crossing of the blood brain barrier [11] |
| --- | --- | --- | --- | --- | --- | --- | --- | --- | --- | --- | --- | --- | --- | --- | --- | --- | --- | --- | --- |
| CN[C@@H]1C[C@H]2O[C@@](C)([C@@H]1OC)n1c3ccccc3c3c4c(c5c6ccccc6n2c5c31)C(=O)NC4 [staurosporine, reference compound] | sensitive | sensitive | – | – | – | – | – | – | – | – | – | – | – | – | – | – | – | – | – |
| FC(F)(F)c1ccc(CNc2ccc(Cc3c[nH]c4ncc(Cl)cc34)cn2)cn1 [PLX3397] | did not affect | – | did not affect | > 10 µM | did not affect | inhibited | reduced | significantly reduced | significantly reduced | approximately 50% | little effect | significantly reduced | > 10 µM | significantly reduced | increase | approximately 50% | analgesic effects | analgesic effects | does cross the blood brain barrier |
| Cn1c(=O)n(-c2ccc(C(C)(C)C#N)cc2)c2c3cc(-c4cnc5ccccc5c4)ccc3ncc21 [BEZ-235, reference compound] | sensitive | sensitive | – | – | – | – | – | – | – | – | – | – | – | – | – | – | – | – | – |
